Test results reported in ChEMBL document CHEMBL3045703, “Synthesis and insect antifeedant activity of plumbagin derivatives with the amino acid moiety” (2009).

Tests used:
Assay type in all cases: functional
Achaea janata [1] = assay: Antifeedant activity against third instar larvae of Achaea janata in compound treated fresh castor leaves assessed as consumption at 28 +/- 2 degC, relative humidity 65 +/- 5 measured after 6 to 24 hr
How it was run: (§1)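 No-choice leaf-disk test on castor leaf discs; control discs got solvent only. Prestarved third instar larvae reared on fresh castor leaves at 28 ± 2 °C, RH 65 ± 5, 16:8 light/dark. Consumed area tracked at 6, 12 and 24 h and measured with a leaf area meter. Antifeedant index = (C − T)/(C + T) × 100. 10 sets per concentration, each test run in triplicate; mean ± SD.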

Spodoptera litura [2] = assay: Antifeedant activity against third-instar larvae of tobacco caterpillar Spodoptera litura in compound treated fresh castor leaves assessed as consumption at 28 +/- 2 degC, relative humidity 65 +/- 5 measured after 6 to 24 hr; how it was run: as §1
Achaea janata [3] = assay: Toxicity in third instar larvae of Achaea janata assessed as mortality at 4 ug/insect measured after 4 to 28 days by topical bioassay
Spodoptera litura [4] = assay: Toxicity in third-instar larvae of tobacco caterpillar Spodoptera litura assessed as mortality at 4 ug/insect measured after 4 to 28 days by topical bioassay
Achaea janata [5] = assay: Antifeedant activity against third instar larvae of Achaea janata in compound treated fresh castor leaves assessed as consumption at 0.1% measured after 6 to 24 hr; how it was run: as §1
Spodoptera litura [6] = assay: Antifeedant activity against third-instar larvae of tobacco caterpillar Spodoptera litura in compound treated fresh castor leaves assessed as consumption at 0.1% measured after 6 to 24 hr; how it was run: as §1
Spodoptera litura [7] = assay: Toxicity in third-instar larvae of tobacco caterpillar Spodoptera litura assessed as mortality at 1 ug/insect measured after 4 to 28 days by topical bioassay
Achaea janata [8] = assay: Toxicity in third instar larvae of Achaea janata assessed as mortality at 1 ug/insect measured after 4 to 28 days by topical bioassay

Structure (SMILES)	antifeedant EC50 (Achaea janata [1]) [microg/cm2]	Antifeedant EC50 (leaf-consumption) (Spodoptera litura [2]) [microg/cm2]	mortality (Achaea janata [3]) [%]	mortality (Spodoptera litura [4]) [%]	Activity (Achaea janata [5]) [%]	Activity (Spodoptera litura [6]) [%]	mortality (Spodoptera litura [7]) [%]	mortality (Achaea janata [8]) [%]
COc1cccc2c1C(=O)C(NCCOC(=O)[C@H](C)NC(C)=O)=C(C)C2=O	340.63	>500	<20	<20				
COc1cccc2c1C(=O)C(NCCOC(=O)CCCNC(C)=O)=C(C)C2=O	>500	247.59	<20	<20				
CC1=CC(=O)c2c(O)cccc2C1=O [PLUMBAGIN]			<20	<20	35.69	26		
COc1cccc2c1C(=O)C(NCCOC(=O)[C@H](Cc1ccc(O)cc1)NC(C)=O)=C(C)C2=O	199.45	461	24.6	<20				
COc1cccc2c1C(=O)C(NCCOC(=O)[C@H](CC(C)C)NC(C)=O)=C(C)C2=O	>500	466.28	<20	74.2				
C/C=C(\C)C(=O)O[C@H]1C[C@@H](OC(C)=O)[C@@]2(C(=O)OC)CO[C@H]3[C@@H](O)[C@@](C)([C@]45O[C@@]4(C)[C@@H]4C[C@H]5O[C@@H]5OC=C[C@@]54O)[C@H]4[C@]1(CO[C@]4(O)C(=O)OC)[C@@H]32 [AZADIRACHTIN A]							84	93.6
COc1cccc2c1C(=O)C(NCCOC(=O)CNC(C)=O)=C(C)C2=O	69.51	36.87	100	<20				
COc1cccc2c1C(=O)C(NCCOC(=O)c1ccc(NC(C)=O)cc1)=C(C)C2=O	268.88	117.25	<20	63.8				
COc1cccc2c1C(=O)C(NCCOC(=O)[C@@H](NC(C)=O)C(C)C)=C(C)C2=O	104.59	>500	32.6	84.5				
COc1cccc2c1C(=O)C(NCCOC(=O)[C@H](CCSC)NC(C)=O)=C(C)C2=O	37.37	48.47	100	<20				
COc1cccc2c1C(=O)C(NCCOC(=O)[C@H](Cc1ccccc1)NC(C)=O)=C(C)C2=O	51.96	105.93	23.4	<20				
CC[C@H](C)[C@H](NC(C)=O)C(=O)OCCNC1=C(C)C(=O)c2cccc(OC)c2C1=O	292	>500	<20	<20				
COc1cccc2c1C(=O)C(NCCOC(=O)[C@H](CS)NC(C)=O)=C(C)C2=O	>500	>500	<20	100				
